Exocytosis inh: LAMP-1 surface exposure blockers, TALL-104 cells – cell-based, flow cytometry, MLPCN library, primary screen; TALL-104 LAMP-1 surface exposure; cells stimulated with thapsigargin and PMA; inhibition, % at 10 µM; 360,000 compounds, 0.66% hits;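 active means inhibition above about 55%, limit read from the data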
TbMetRS inhib: T. brucei MetRS inhibitors, primary screen, biochemical, luminescence | methionyl-tRNA synthetase (Trypanosoma brucei brucei) | purified T. brucei MetRS, ATP depletion, Kinase-Glo luminescence | inhibition, % at 11.9 µM | 360,000 compounds, 0.4% hits | AID 624268, 2012;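 active means inhibition above a per-plate cutoff of the control wells' mean inhibition plus 3 SD, cut at about 5.5% in these data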
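Dosing: 11.9 µM single point; system: parasite MetRS enzyme; technique: luminescence of leftover ATP; times: 15 min enzyme-compound preincubation, 2 h reaction, 10 min detection, 25 °C; replicates: each compound tested once; read-out basis: percent inhibition relative to median high and low control wells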
MC4R antag cAMP: MC4R antagonists of cAMP signaling, primary screen, cell-based, TR-FRET, antagonist arm of biased-ligand search | AID 540295, 2011 | inhibition, % at 6.5 µM | MC4R-expressing cells, MTII-stimulated cAMP, LANCE TR-FRET | 360,000 compounds, 0.48% hits;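 active means inhibition above its plate's cutoff, the mean of tested wells on that plate plus 3 SD, cut at about 29% in these data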
Target sequence (P32245 whole entry, looked up): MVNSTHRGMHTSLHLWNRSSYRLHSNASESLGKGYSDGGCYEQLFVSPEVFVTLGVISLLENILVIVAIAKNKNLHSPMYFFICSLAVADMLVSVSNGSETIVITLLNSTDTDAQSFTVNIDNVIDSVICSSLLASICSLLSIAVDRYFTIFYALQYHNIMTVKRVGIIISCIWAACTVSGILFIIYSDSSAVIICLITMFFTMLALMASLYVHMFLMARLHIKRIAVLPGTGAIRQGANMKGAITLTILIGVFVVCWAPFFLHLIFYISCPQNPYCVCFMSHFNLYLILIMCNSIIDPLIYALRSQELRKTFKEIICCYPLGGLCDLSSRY
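Material: U2OS-MC4R stable cell line | Reagent: Melanotan II challenge after compound preincubation | Doses: One concentration, 6.5 µM nominal | Incubation: 30-min compound preincubation, 1-h Melanotan II challenge, 1-h detection, room temperature | Signal: TR-FRET cAMP assay | Replicates: One well per compound, no replicates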
ABCB6 inh 2: ABCB6 transporter inhibitors, primary screen, K562-ABCB6 cells, flow cytometry, MLPCN library. ATP-binding cassette sub-family B member 6 (Homo sapiens), Q9NP58. K562-ABCB6 porphyrin accumulation, 1 h; active compounds read low. fluorescence ratio to DMSO, % at 10 µM. 360,000 compounds, 0.19% hits. AID 602162, 2011;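 active means fluorescence ratio to DMSO below 75%, the collection mean minus 3 SD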;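 further: signal is porphyrin accumulated inside mitochondria; lower ratio means ABCB6 inhibition with less porphyrin fluorescence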
MC4R barr agon: MC4R agonists recruiting beta-arrestin, primary screen, cell-based, luminescence, agonist arm of biased-ligand search | activation, % at 8.9 µM | U2OS MC4R beta-arrestin complementation; percent of melanotan II response, DMSO zero | Melanocortin receptor 4 (Homo sapiens), P32245 | 360,000 compounds, 0.98% hits;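 active means activation above a per-plate cutoff, the mean activation of sample wells on that plate plus 3 SD, cut at about 8% in these data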
iPSC survival up: enhancers of single-cell hiPSC survival, primary screen, ATPlite luminescence. AID 602274, 2012. 100% = ROCK inhibitor wells, 0% = DMSO. 360,000 compounds, 0.044% hits. survival enhancement, % at 20 µM; in the data active means survival enhancement above about 18%;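 further: cells exposed to compounds for 16 hours before the ATP read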
MC4R barr ag: MC4R beta-arrestin agonists, retest, confirmation, cell-based, luminescence, U2OS; shares compounds with MC4R barr agon; U2OS MC4R beta-arrestin recruitment; scaled DMSO 0%, Melanotan II 100%; activation, % at 8.9 µM; 2,400 compounds, 31% hits;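 active means mean activation across replicates above the hit cutoff set in the earlier primary screen, cut at about 8% in these data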
MOR DOR agonist: agonists of MOR-DOR heterodimerization, counter-screen for MC4R biased agonist project, cell-based, luminescence; shares compounds with MC4R barr agon; activation, % at 9.2 µM; AID 602194, 2012; U2OS PathHunter beta-arrestin, beta-gal luminescence; percent of deltorphin B response, DMSO zero; 2,400 compounds, 5.8% hits;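 active means mean activation across replicates exceeds the hit threshold derived in the earlier primary screen, cut at about 18% in these data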
Of the large screens only hits and unclear results are named; the others gave an inactive call (follow-up assays come after a bar, where shown). Most compounds without a hit are left out; they make up all but 2.6% or so of the library.

N#Cc1c(C(F)(F)F)cc(-c2cccs2)nc1SCc1ccc(Cl)nc1	MC4R barr agon 16 | MC4R barr ag inactive | MOR DOR agonist inactive
COc1ccc(C(=O)Nc2cccc([N+](=O)[O-])c2)cc1Br	MC4R barr agon 22.0 | MC4R barr ag 8.9 | MOR DOR agonist inactive
COc1ccccc1C(=O)NCC(=O)OC(C)C(=O)N1CCOCC1 (centres undefined)	none
CC1CC(=O)Nc2ccccc2N1S(=O)(=O)c1ccc(F)cc1F (centres undefined)	none
O=C(Cc1ccc(Cl)c(Cl)c1)N1CCOCC1	none
O=C1Nc2ccccc2O/C1=C\c1ccccc1	MC4R barr agon 13 | MC4R barr ag inactive | MOR DOR agonist inactive
CS(=O)(=O)c1ccc(Cl)c(NC(=O)C2CCCN(C(=O)c3ccc(Cl)cc3)C2)c1 (centres undefined)	none
Cc1ccc(S(=O)(=O)N2CCN(CC(=O)N/N=C/C=C/c3ccccc3)CC2)cc1	none
OC(CNCCc1ccc(C(F)(F)F)cc1)COc1cccc2ccccc12 (centres undefined)	MC4R barr agon 15 | MC4R barr ag 20 | MOR DOR agonist inactive
CCOc1cc(NC(=O)c2cccs2)c(OCC)cc1NC(=O)c1ccco1	MC4R barr agon 12 | MC4R barr ag 17 | MOR DOR agonist inactive
Cc1cc(C)n(CC(O)COc2ccc(Cl)cc2Cl)n1 (centres undefined)	none
O=C(CCn1c(=S)oc2ccccc21)NCCC1=CCCCC1	none
O=C(Nc1ccc(Cl)cn1)c1cc2c(s1)-c1ccccc1OC2	MC4R barr agon 9.8 | MC4R barr ag 8.3 | MOR DOR agonist inactive
CCOC(=O)c1ccc(Nc2nc(C)nc3c2nnn3Cc2ccccc2)cc1	MC4R barr agon 20 | MC4R barr ag inactive | MOR DOR agonist inactive
C=CCN(CC=C)S(=O)(=O)c1ccc(NC(=S)NC(=O)/C=C/c2ccccc2)cc1	MC4R barr agon 19 | MC4R barr ag inactive | MOR DOR agonist inactive
COc1ccc(CN2C(=O)C(CC(=O)NC3CCCC3)CC(C(=O)N(C(C)C)C(C)C)=C2C)cc1 (centres undefined)	none
COc1ccc(C2SCC(=O)N2CCCN(C)C)cc1 (centres undefined)	none
O=C(C1CCCN1C(=O)c1cccs1)N1CCN(Cc2ccc3c(c2)OCO3)CC1 (centres undefined)	none
COc1ccc(C(=O)CSc2nnc(-c3cc(C)cc(C)c3)o2)cc1	MC4R barr agon 9.8 | MC4R barr ag inactive | MOR DOR agonist inactive
COc1ccc(-c2cn[nH]c2-c2ccc(OCc3ccccc3F)cc2O)cc1OC	MC4R barr agon 14 | MC4R barr ag inactive | MOR DOR agonist inactive
CC1CCc2c(sc3ncn4c(SCC(=O)NCc5ccco5)nnc4c23)C1 (centres undefined)	MC4R barr agon 10 | MC4R barr ag 9.9 | MOR DOR agonist inactive
O=C(OCc1ccc(Br)cc1)c1cccc(S(=O)(=O)N2CCCC2)c1	none
COc1ccc(C(=O)/C=C/c2ccccc2OC)c(OC(=O)c2ccc([N+](=O)[O-])cc2)c1	none
O=C(CCCCn1c(=O)c2ccccc2n(Cc2ccc(F)cc2Cl)c1=O)NCc1ccco1	MC4R barr agon 11 | MC4R barr ag inactive | MOR DOR agonist inactive
Cc1ccc(-c2csc(N(C)C(=O)c3c(C)nn(-c4ccccc4)c3Cl)n2)cc1	MC4R barr agon 16 | MC4R barr ag inactive | MOR DOR agonist inactive
CC(=O)N1N=C(N)SC1c1ccc(Cl)c(Cl)c1 (centres undefined)	none
CCCc1cc(=O)oc2cc(OCC(=O)NCCc3c[nH]c4ccccc34)ccc12	MC4R barr agon 17 | MC4R barr ag 14 | MOR DOR agonist 25
CCC(CC)C1C(C#N)=C(N)Oc2n[nH]c(C)c21 (centres undefined)	none
COC(=O)c1ccccc1NC(=O)C1CC(c2ccccc2O)=NO1 (centres undefined)	MC4R barr agon 14 | MC4R barr ag inactive | MOR DOR agonist inactive
Cc1csc(=O)n1CCC(=O)OC(C)C(=O)Nc1ccc(N2CCOCC2)cc1 (centres undefined)	none
CN1CCN(/N=C/c2cccc(Cl)c2Cl)CC1	none
c1ccc(Cc2nnc(-c3ccccc3)o2)cc1	MC4R barr agon 15 | MC4R barr ag 25 | MOR DOR agonist 19
Cc1ccc(NCC(=O)N/N=C/c2cccc(Oc3ccccc3)c2)cc1	MC4R barr agon 23.6 | MC4R barr ag inactive | MOR DOR agonist inactive
COc1cc(Br)cc2cc(C(=O)N3CCOCC3)c(=O)oc12	none
Cc1c(C(=O)Nc2ccc(C(F)(F)F)cc2)sc2ncn(CC(=O)N3CCN(c4ccccn4)CC3)c(=O)c12	MC4R barr agon 14.3 | MC4R barr ag inactive | MOR DOR agonist inactive
COc1cc(-c2nnc3sc(Cc4ccc(Cl)cc4)nn23)cc(OC)c1OC	MC4R barr agon 14 | MC4R barr ag 11 | MOR DOR agonist inactive
CN(Cc1ccccc1)CC1CCCN(CCc2ccccc2F)C1 (centres undefined)	none
CCOC(=O)c1oc2ccc(S(=O)(=O)N3CCC(C)CC3)cc2c1C	MC4R barr agon 13 | MC4R barr ag inactive | MOR DOR agonist inactive
CC1=CC2=NC(=O)/C(=C\c3cccn3CCOc3ccc(C)c(C)c3)C(=N)N2O1	MC4R barr agon 14 | MC4R barr ag inactive | MOR DOR agonist inactive
CC1CCC/C(=N\NC(=O)Nc2ccccc2)C1 (centres undefined)	none
COc1ccc(CC(=O)N[C@@H]2c3ccccc3CC[C@@H]2OCc2ccccc2)cc1	none
O=C(CNC(=O)c1ccccc1F)OCc1nc2ccccc2s1	none
CC(/C=C/C=C/c1ccccc1)=N/NC(=O)C(O)c1ccccc1 (centres undefined)	none
CCc1ccc(-n2nc3ccc(NC(=O)c4ccc5c(c4)OCO5)cc3n2)cc1	MC4R barr agon 11.2 | MC4R barr ag inactive | MOR DOR agonist inactive
